The results in this text go back to ChEMBL document CHEMBL1126766 (J Med Chem, 1993).

Common to all, as to type: functional
Experiment [1] deals with T1, Vanilloid receptor (Rattus norvegicus, UniProt Q9ERZ8+Q9WUD2+O35433). Kind of experiment: In vitro effective concentration for [Ca2+] uptake into dorsal root ganglia neurones in culture.
Experiment [2] deals with T1, Vanilloid receptor. The experiment in a line: In vitro effective concentration for Ca++ uptake into dorsal root ganglia neurones in culture. Summed up:
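Uptake of 45Ca2+ tracer into cultured dorsal root ganglion neurones, evoked by the applied agonist analogues. Potency is expressed as EC50 in μM, reported ± an error term. Full assay details are held in an earlier paper of the series.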

The species entered for another experiment is Mus musculus. The experiment in a line: Effective analgesic dose in mouse tail-flick latency assay.
The species named for another experiment is Cavia porcellus. The experiment in a line: Effective concentration for guinea pig ileum contraction in an in vitro assay.

Molecules are shown by their SMILES.

In general, EC50 refers to the concentration giving half of the maximal effect. On Vanilloid receptor [1], `COc1cc(CNC(=O)/C=C/c2ccc(Cl)cc2Cl)ccc1O` had a concentration for a half-maximal effect (EC50) of 0.62 µM.

`COc1cc(CNC(=O)CBr)ccc1O` came in with an EC50 at Vanilloid receptor [2] of over 100 µM.

With `CCCCCCCCC(=O)NCc1ccc(O)c(OC)c1` [NONIVAMIDE], the EC50 on Vanilloid receptor [2] (read-out: EC50) came out at 0.55 µM.

In turn, `CCCCCCCCCCCCCCCCCC(=O)NCc1ccc(O)c(OC)c1` came in with an EC50 at Vanilloid receptor [2] of over 100 µM.

With `COCCOCCOCC(=O)NCc1ccc(O)c(OC)c1`, at Vanilloid receptor [1], the EC50 is over 100 µM.

Compound `COc1cc(CNC(=O)CCc2ccccc2)ccc1O` displayed an EC50 at Vanilloid receptor [1] of 45.26 µM.

As for `COc1cc(CNC(=O)/C=C\c2ccc(Cl)cc2)ccc1O`, on Vanilloid receptor [1], the EC50 is 50.1 µM.

As to `COc1cc(CNC(=O)CCCCCCCCCCC(=O)O)ccc1O`, on Vanilloid receptor [2], the EC50 is over 100 µM.

Compound `COc1cc(C/N=C(\S)NC(c2ccccc2)c2ccccc2)ccc1O` gave an EC50 at Vanilloid receptor [1] of 0.27 µM.

Compound `CCCCCCCCCCCCCCCCCC/N=C(\S)NCc1ccc(O)c(OC)c1` came in with an EC50 on Vanilloid receptor [2] of 8.1 µM.

As for `COc1cc(CNC(=O)/C=C/c2ccc(NC=O)cc2)ccc1O`, the EC50 on Vanilloid receptor [1] worked out at 1000 µM.

`COc1cc(CNC(=O)Cc2ccc(Cl)cc2)ccc1O` yielded a concentration for a half-maximal effect (EC50) at Vanilloid receptor [1] of 7.77 µM.

`COc1cc(CNC(=O)/C=C/c2ccc(-c3ccccc3)cc2)ccc1O` returned an EC50 at Vanilloid receptor [1] of 0.24 µM.

`CCCCCCCC/C=C/CCCCCCCC(=O)NCc1ccc(O)c(OC)c1`: at Vanilloid receptor [2], the EC50 was 0.36 µM.

The compound `COc1cc(C/N=C(/N)S)ccc1O` showed an EC50 on Vanilloid receptor [1] of over 100 µM.

Consider `COCCOCC(=O)NCc1ccc(O)c(OC)c1`, for which the EC50 at Vanilloid receptor [1] was over 100 µM.

Broadly, the ED50 is the dose that gives a 50% effect, or the effect in half of the subjects. Regarding `CCCCCCC/N=C(\S)NCc1ccc(O)c(OC)c1`, the EC50 on Vanilloid receptor [2] worked out at 0.29 µM; in the experiment filed under Cavia porcellus, 0.1 µM. Further, in the experiment listed under Mus musculus, the ED50 was determined as 15 µmol/kg.

For the compound `COc1cc(C/N=C(\S)NC(c2ccccc2)(c2ccccc2)c2ccccc2)ccc1O`, on Vanilloid receptor [2], the EC50 is over 100 µM.

With `COc1cc(CNC(=O)/C=C/c2ccc(C#N)cc2)ccc1O`, the EC50 on Vanilloid receptor [1] was determined as 26.5 µM.

`COc1cc(CNC(=O)CCCCCCC(C)C)ccc1O` [DIHYDROCAPSAICIN] showed an EC50 on Vanilloid receptor [1] of 0.19 µM.

As to `COc1cc(CNC(=O)CCc2ccc([N+](=O)[O-])cc2)ccc1O`, at Vanilloid receptor [1], the EC50 was found to be 21 µM.

As to `COc1cc(CNC(=O)CCc2ccc(O)cc2)ccc1O`, the EC50 at Vanilloid receptor [1] is over 100 µM.

`COCCOCCOCC(=O)NCCCCCCCCCCC(=O)NCc1ccc(O)c(OC)c1` showed an EC50 on Vanilloid receptor [2] of over 100 µM.

With `COc1cc(CNC(=O)/C=C/c2ccc(Cl)cc2)ccc1O`, on Vanilloid receptor [1], the EC50 came to 1.24 µM.

For `COc1cc(CNC(=O)/C=C/c2ccc([N+](=O)[O-])cc2)ccc1O`, at Vanilloid receptor [2], the EC50 worked out at 4.58 µM.

Take `COc1cc(CNC(=O)/C=C/c2ccc(I)cc2)ccc1O`: the concentration for a half-maximal effect (EC50) on Vanilloid receptor [1] worked out at 0.35 µM.

Regarding `CCCCCCCCCCCCCCCC/N=C(\S)NCc1ccc(O)c(OC)c1`, the EC50 on Vanilloid receptor [2] was over 100 µM.

`COc1cc(CNC(=O)/C=C/c2cccc(Cl)c2)ccc1O` returned a 50% effective concentration (EC50) at Vanilloid receptor [1] of 2.58 µM.

Take `COc1cc(CNC(=O)CCc2ccc(Cl)cc2)ccc1O`: on Vanilloid receptor [1], the EC50 came out at 3.09 µM.

As to `CCCCCCCC/N=C(\S)NCc1ccc(O)c(OC)c1`, the EC50 on Vanilloid receptor [2] (read-out: EC50) and in the experiment filed under Cavia porcellus was 0.06 µM each time. Also, in the experiment filed under Mus musculus, the ED50 amounted to 3.2 µmol/kg.

As for `COc1cc(CNC(=O)C#Cc2ccc(Cl)cc2)ccc1O`, the EC50 at Vanilloid receptor [1] is 4.1 µM.

`COc1cc(CNC(=O)/C=C/c2ccc(N(C)C)cc2)ccc1O` yielded an EC50 at Vanilloid receptor [1] of 4.39 µM.

`CCCCCCCC/C=C\CCCCCCCC(=O)NCc1ccc(O)c(OC)c1` [OLVANIL]: the concentration giving a half-maximal response (EC50) on Vanilloid receptor [2] stood at 0.17 µM.

As to `COc1cc(CC(=O)NCCc2ccc(Cl)cc2)ccc1O`, the EC50 on Vanilloid receptor [1] is 0.66 µM.

In the case of `CCCCC/N=C(\S)NCc1ccc(O)c(OC)c1`, the values for the EC50 at Vanilloid receptor [1] and in the experiment filed under Cavia porcellus were 1.96 µM and 1.8 µM, respectively. The same compound registered an ED50 in the experiment filed under Mus musculus of over 50 µmol/kg.

Consider `COc1cc(CNC(=O)CCCCCNC(=O)OC(C)(C)C)ccc1O`, for which the EC50 on Vanilloid receptor [1] was 79.8 µM.

With `COc1cc(CNC(=O)CCCCCN)ccc1O.O=C(O)C(F)(F)F`, at Vanilloid receptor [1], the EC50 is over 100 µM.

Turning to `COc1cc(CNC(=O)CCc2ccc(N=[N+]=[N-])cc2)ccc1O`, the EC50 on Vanilloid receptor [2] turned out to be 4.2 µM.

`CCCCCCCCC/N=C(\S)NCc1ccc(O)c(OC)c1` had an EC50 at Vanilloid receptor [2] of 0.1 µM.

On Vanilloid receptor [2], `CCCCCCCC/C=C/CCCCCCC/N=C(\S)NCc1ccc(O)c(OC)c1` returned a concentration giving a half-maximal response (EC50) of over 100 µM.

Turning to `CCCCCCCCCCCC/N=C(\S)NCc1ccc(O)c(OC)c1`, the concentration giving a half-maximal response (EC50) at Vanilloid receptor [2] was 0.16 µM.

On to `COc1cc(CNC(=O)/C=C/c2ccccc2)ccc1O`, for which the EC50 at Vanilloid receptor [1] is 11.8 µM.

The compound `CCCCCCCCCC/N=C(\S)NCc1ccc(O)c(OC)c1` showed an EC50 on Vanilloid receptor [2] of 0.11 µM.

On Vanilloid receptor [2], `COc1cc(CNC(=O)CCl)ccc1O` displayed an EC50 of over 100 µM.

`CCCC/N=C(\S)NCc1ccc(O)c(OC)c1`: the values for the EC50 on Vanilloid receptor [1] and in the experiment listed under Cavia porcellus were 9.48 µM and 3.4 µM, respectively. The ED50 in the experiment filed under Mus musculus is over 50 µmol/kg.

With `COc1cc(C/N=C(\S)NC2[C@H]3C[C@@H]4C[C@@H](C[C@H]2C4)C3)ccc1O` (stereo partly drawn), on Vanilloid receptor [1], the EC50 was 1.08 µM.

On to `CCCCCC/N=C(\S)NCc1ccc(O)c(OC)c1`, for which the EC50 on Vanilloid receptor [1] and in the experiment listed under Cavia porcellus was 0.18 µM throughout. This compound also returned an ED50 in the experiment filed under Mus musculus of 12.5 µmol/kg.

In turn, `COc1cc(CNC(=O)CCCC/C=C/C(C)C)ccc1O` [CAPSAICIN] gave a median effective dose (ED50) in the experiment listed under Mus musculus of 15 µmol/kg.
